In brackets after ≈: the same amount, converted by molar mass. Blank lines part the entries; values can stand above or below the molecule they belong to.
Tests used:
HEK-293 cells = test: Mammalian cell cytotoxicity; type: cell-based, human; conditions: 1/2 MIC (4: 1 μM; colistin 0.125 μM); 24 hours; XTT
Cos-7 cells = test: Mammalian cell cytotoxicity; type: cell-based, simian; conditions: 1/2 MIC; 24 hours; XTT
Outline: (§1)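 HEK-293, HeLa and Cos-7 cells kept in DMEM with 10% FBS and 1% penicillin–streptomycin. Seeded at 3 × 10^4 cells per well and grown 24 h to 80–90% confluence. […] XTT assay: absorbance at 450 nm, 690 nm background. Percent survival versus untreated cells, three replicates, mean ± SD.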

tet^R E. coli [1] = test: Membrane permeability using propidium iodide and FDA; type: cell-based, Escherichia coli
Outline: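 tetR E. coli grown overnight with 100 μg mL−1 ampicillin (37 °C, 200 RPM) and knocked back to OD600 0.550. Treated 30 min at half-MIC; Triton X-100 and DMSO controls; DMSO 0.5%. Washed (3000 × g, 5 min) into PBS, then stained with propidium iodide (30 μM) and fluorescein diacetate (60 μM) for 30 min at 37 °C. Washed again and imaged by confocal microscopy.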

S. aureus 1199B [2] = test: MIC against NorA expressing S. aureus 1199B; type: cell-based; conditions: Staphylococcus aureus
Outline: (§2)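 Broth microdilution. Overnight cultures knocked back to OD600 0.100 and grown at 37 °C to OD600 0.500. Final inoculum 4 × 10^5 CFU mL−1 in cation-adjusted MHII; S. pneumoniae in CA-MHB with 5% LHB; tetR E. coli in LB with 100 μg mL−1 ampicillin. Final DMSO 0.5% v/v. Incubated 18–20 h at 37 °C, then OD600 read. MIC is ≥90% inhibition versus untreated cells. Triplicate wells, repeated on two further plates.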

E. aerogenes (R:Cep) = test: MIC screening; type: cell-based, Enterobacter aerogenes; conditions: Klebsiella aerogenes
Outline: as §2

E. coli (Tol-) = test: MIC screening; type: cell-based; conditions: Escherichia coli
Outline: as §2

E. coli (WT) = test: MIC screening; type: cell-based; conditions: Escherichia coli
Outline: as §2

P. aeruginosa (R:Mero) = test: MIC screening; type: cell-based; conditions: Pseudomonas aeruginosa
Outline: as §2

[3] = Solubility in combination assay; conditions: combination assay medium
tet^R E. coli [4] = test: Combination; type: cell-based, Escherichia coli; conditions: for Fold enhancement: tetracycline, amphiphile 20 μM, Tet^R E. coli
S. aureus 1199B [5] = test: Membrane permeability using propidium iodide; type: cell-based, Staphylococcus aureus; conditions: 0.1% (1.6 mM)
tet^R E. coli [6] = test: MIC against efflux pump expressing tet^R E. coli; type: cell-based; conditions: Escherichia coli
Outline: as §2

MRSA (control) = test: MIC screening; type: cell-based; conditions: Staphylococcus aureus
Outline: as §2

S. aureus (control) = test: MIC screening; type: cell-based; conditions: Staphylococcus aureus
Outline: as §2

MRSA = test: MIC against MRSA as stated in text; type: cell-based; conditions: Staphylococcus aureus
Outline: as §2

MRSA (USA 300) = test: MIC screening; type: cell-based; conditions: Staphylococcus aureus, MRSA|USA300
Outline: as §2

MRSA (USA100) = test: MIC screening; type: cell-based; conditions: Staphylococcus aureus
Outline: as §2

S. pneumoniae (control) = test: MIC screening; type: cell-based; conditions: Streptococcus pneumoniae
Outline: as §2

tet^R E. coli [7] = test: Resistance development by sequential culturing; type: cell-based, Escherichia coli; conditions: 15 days
Outline: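 Serial passage of tetR E. coli in LB over 15 days, with minocycline as comparator. […] Each day, cells from the second-highest concentration that allowed growth were diluted 1:100 into fresh media at 0.25–4× MIC. Cultures growing above the MIC were passaged on antibiotic-free LB agar and the MIC was redetermined. Mean of three trials.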

NorA efflux pump = target: T1, NorA efflux pump (Staphylococcus aureus, UniProt P0A0J7); test: Efflux pump inhibition; type: cell-based; conditions: read-out: inhibition of NorA activity, lower than for 3 or 4
T1 sequence (P0A0J7 1-388): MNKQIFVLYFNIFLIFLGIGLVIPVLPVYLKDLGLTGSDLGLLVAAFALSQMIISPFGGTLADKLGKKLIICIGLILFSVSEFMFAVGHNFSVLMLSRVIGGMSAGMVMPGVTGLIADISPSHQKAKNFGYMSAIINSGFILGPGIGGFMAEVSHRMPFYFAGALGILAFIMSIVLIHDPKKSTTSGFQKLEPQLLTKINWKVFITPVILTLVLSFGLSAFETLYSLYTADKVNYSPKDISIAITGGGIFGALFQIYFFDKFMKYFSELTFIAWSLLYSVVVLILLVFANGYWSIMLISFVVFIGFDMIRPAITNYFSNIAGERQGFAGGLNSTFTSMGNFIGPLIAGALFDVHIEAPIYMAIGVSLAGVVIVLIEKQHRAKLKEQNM
Outline: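 S. aureus 1199B knocked back to OD600 0.550, then loaded with ethidium bromide (10 μg mL−1) plus 100 μM CCCP in MHII at OD600 1.000 for 20 min at room temperature. Spun, held on ice, warmed 5 min, adjusted to OD600 0.800. Added to wells containing test compound, CCCP or reserpine. Fluorescence read at ex 530/em 600 nm every minute for 20 min. Three runs, SD.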

tet^R E. coli [8] = test: Potassium transport; type: cell-based, Escherichia coli; conditions: 30 μM
Outline: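 tetR E. coli pelleted at 2000 × g, resuspended in PBS and adjusted to OD 1.300. Stirred suspension monitored with a K+-selective electrode. Multiple test compound concentrations; mV recorded every 30 s for 15 min. [K+] calculated from a calibration curve. Total potassium pool from cells heated at 100 °C for 30 min, set as 100%. Three trials, SD.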

E. faecalis (control) = test: MIC screening; type: cell-based, Enterococcus faecalis
Outline: as §2

E. faecalis (VanA) = test: MIC screening; type: cell-based, Enterococcus faecalis
Outline: as §2

human hepatocytes = test: Human hepatocyte cell viability; type: cell-based; conditions: 72 h, read-out: EC50 against human hepatocytes
Outline: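 Human hepatocytes treated with 1–100 μM test compound, or CCCP as control, for 72 h. Survival then determined.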

[9] = test system: HEK-293, HeLa and Cos-7 cells; test: Mammalian cell cytotoxicity; type: cell-based; conditions: 1/2 MIC; 24 hours; XTT
Outline: as §1

[10] = amphiphile at 1/2 MIC, tet^R E. coli

Molecule: colistin
survival of HEK-293 (HEK-293 cells): about 60% | survival of Cos-7 (Cos-7 cells): non-cytotoxic | concentration that increases membrane permeability (propidium iodide) (tet^R E. coli [1]): ≥ 2000 nM

Molecule: CCn1cc(C(=O)O)c(=O)c2cc(F)c(N3CCNCC3)cc21 [Norfloxacin, norfloxacin]
MIC (S. aureus 1199B [2]): 64 µM (≈ 20.4 µg/mL)

MIC (E. aerogenes (R:Cep)): < 0.33 µM | MIC (E. coli (Tol-)): < 0.33 µM | MIC (E. coli (WT)): < 0.33 µM | MIC (P. aeruginosa (R:Mero)): > 166 µM
Molecule: C[C@@H](O)[C@H]1C(=O)N2C(C(=O)O)=C(S[C@@H]3CN[C@H](C(=O)N(C)C)C3)[C@H](C)[C@H]12 [Meropenem, meropenem]

Molecule: CC(C)[C@@H]1NC(=O)[C@H](C)OC(=O)[C@@H](C(C)C)NC(=O)[C@@H](C(C)C)OC(=O)[C@H](C(C)C)NC(=O)[C@H](C)OC(=O)[C@@H](C(C)C)NC(=O)[C@@H](C(C)C)OC(=O)[C@H](C(C)C)NC(=O)[C@H](C)OC(=O)[C@@H](C(C)C)NC(=O)[C@@H](C(C)C)OC1=O [Valinomycin, valinomycin]
solubility [3]: insoluble at >20 μM | Fold enhancement (tet^R E. coli [4]): 2 fold

Molecule: Triton X-100
membrane permeability (propidium iodide) (tet^R E. coli [1]; 0.1% (1.6 mM)): increases membrane permeability | membrane permeability (propidium iodide) (S. aureus 1199B [5]): increases membrane permeability | Fold enhancement (tet^R E. coli [4]): 2 fold

MIC (tet^R E. coli [6]): 900 ± 50 µM (≈ 400 µg/mL)
Molecule: CN(C)[C@@H]1C(O)=C(C(N)=O)C(=O)[C@@]2(O)C(O)=C3C(=O)c4c(O)cccc4[C@@](C)(O)[C@H]3C[C@@H]12 [Tetracycline, tetracycline]

MIC (MRSA (control)): 1 µM (≈ 1.45 µg/mL) | MIC (S. aureus (control)): 0.5 µM (≈ 0.725 µg/mL) | MIC (MRSA): 1 to 2 µM (≈ 1.45 to 2.9 µg/mL) | MIC (MRSA (USA 300)): 1 µM (≈ 1.45 µg/mL) | MIC (MRSA (USA100)): 1 µM (≈ 1.45 µg/mL) | MIC (S. pneumoniae (control)): < 0.1 µM
Molecule: CN[C@H](CC(C)C)C(=O)N[C@H]1C(=O)N[C@@H](CC(N)=O)C(=O)N[C@H]2C(=O)N[C@H]3C(=O)N[C@H](C(=O)N[C@H](C(=O)O)c4cc(O)cc(O)c4-c4cc3ccc4O)[C@H](O)c3ccc(c(Cl)c3)Oc3cc2cc(c3O[C@@H]2O[C@H](CO)[C@@H](O)[C@H](O)[C@H]2O[C@H]2C[C@](C)(N)[C@H](O)[C@H](C)O2)Oc2ccc(cc2Cl)[C@H]1O [Vancomycin, vancomycin]

Molecule: CN(C)c1ccc(O)c2c1C[C@H]1C[C@H]3[C@H](N(C)C)C(O)=C(C(N)=O)C(=O)[C@@]3(O)C(O)=C1C2=O [minocycline]
resistance development, increase in MIC (tet^R E. coli [7]): 40 fold

Molecule: COC(=O)[C@H]1[C@H]2C[C@@H]3c4[nH]c5cc(OC)ccc5c4CCN3C[C@H]2C[C@@H](OC(=O)c2cc(OC)c(OC)c(OC)c2)[C@@H]1OC [Reserpine, reserpine]
inhibition at 4 µM (NorA efflux pump): ~30%

Molecule: gramicidin-D
solubility [3]: insoluble at >20 μM | K+ release, percent of total potassium pool (tet^R E. coli [8]): 50–60% | Fold enhancement (tet^R E. coli [4]): 1 fold

Molecule: CCCCCCCCCC(=O)N[C@@H](Cc1c[nH]c2ccccc12)C(=O)N[C@H](CC(N)=O)C(=O)N[C@@H](CC(=O)O)C(=O)N[C@@H]1C(=O)NCC(=O)N[C@@H](CCCN)C(=O)N[C@@H](CC(=O)O)C(=O)N[C@H](C)C(=O)N[C@@H](CC(=O)O)C(=O)NCC(=O)N[C@H](CO)C(=O)N[C@@H]([C@H](C)CC(=O)O)C(=O)N[C@@H](CC(=O)c2ccccc2N)C(=O)O[C@@H]1C [Daptomycin, daptomycin]
MIC (E. faecalis (control)): 2.5 µM (≈ 4.05 µg/mL) | MIC (E. faecalis (VanA)): 2.5 µM (≈ 4.05 µg/mL)

Molecule: N#CC(C#N)=NNc1cccc(Cl)c1 [CCCP, carbonyl cyanide 3-chlorophenylhydrazone]
EC50 (human hepatocytes): 5 µM | inhibition at 4 µM (NorA efflux pump): ~30% | cytotoxicity [9]: cytotoxic | FIC index with tetracycline (tet^R E. coli [4]; [10]): 0.75 | increase (recovery) in activity of tetracycline (tet^R E. coli [4]; [10]): 4 fold

Source: PMC9059958 (RSC Advances, 2019)
